Assays:
Integrin alpha-4/beta-1 [1] = biological target: T1, Integrin alpha-4/beta-1 (Homo sapiens, UniProt P05556+P13612); assay: Inhibition of human alpha4beta1 integrin expressed in human Jurkat cells assessed as inhibition of cell adhesion to VCAM-1; format: cell-based
How it was run: (§1)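 Cell adhesion inhibition assay, run on Jurkat with VCAM-1, RPMI8866, K562 or SK-MEL-24 cells. Each experiment was run in quadruplicate and repeated at least three times.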

Integrin alpha-5/beta-1 = Integrin alpha-5/beta-1 (Homo sapiens, UniProt P05556+P08648); assay: Inhibition of human alpha5beta1 integrin expressed in human K-562 cells assessed as inhibition of cell adhesion to fibronectin; format: cell-based, K562; how it was run: as §1
Sequence of Integrin alpha-5/beta-1 (P05556 21-798 limits assumed): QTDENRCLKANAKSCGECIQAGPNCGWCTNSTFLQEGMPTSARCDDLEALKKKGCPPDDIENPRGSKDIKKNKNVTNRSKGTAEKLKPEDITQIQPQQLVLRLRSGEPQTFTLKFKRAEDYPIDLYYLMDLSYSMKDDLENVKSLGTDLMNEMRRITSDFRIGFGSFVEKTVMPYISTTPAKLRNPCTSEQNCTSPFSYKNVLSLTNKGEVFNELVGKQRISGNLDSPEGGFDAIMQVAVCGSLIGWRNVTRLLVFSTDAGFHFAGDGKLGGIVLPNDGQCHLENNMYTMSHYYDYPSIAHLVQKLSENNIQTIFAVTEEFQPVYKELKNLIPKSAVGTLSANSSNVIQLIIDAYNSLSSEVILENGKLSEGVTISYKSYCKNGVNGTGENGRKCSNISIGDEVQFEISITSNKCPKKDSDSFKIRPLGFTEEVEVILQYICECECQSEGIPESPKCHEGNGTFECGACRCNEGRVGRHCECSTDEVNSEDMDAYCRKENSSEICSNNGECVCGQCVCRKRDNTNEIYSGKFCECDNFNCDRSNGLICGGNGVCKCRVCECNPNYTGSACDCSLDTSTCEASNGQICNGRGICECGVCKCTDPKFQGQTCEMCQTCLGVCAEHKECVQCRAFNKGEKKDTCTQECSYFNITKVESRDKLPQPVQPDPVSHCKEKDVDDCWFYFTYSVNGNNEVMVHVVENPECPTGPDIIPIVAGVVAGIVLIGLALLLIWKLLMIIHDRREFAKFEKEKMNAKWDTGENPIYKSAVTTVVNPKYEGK
Sequence of Integrin alpha-5/beta-1 (P08648 42-894 limits assumed): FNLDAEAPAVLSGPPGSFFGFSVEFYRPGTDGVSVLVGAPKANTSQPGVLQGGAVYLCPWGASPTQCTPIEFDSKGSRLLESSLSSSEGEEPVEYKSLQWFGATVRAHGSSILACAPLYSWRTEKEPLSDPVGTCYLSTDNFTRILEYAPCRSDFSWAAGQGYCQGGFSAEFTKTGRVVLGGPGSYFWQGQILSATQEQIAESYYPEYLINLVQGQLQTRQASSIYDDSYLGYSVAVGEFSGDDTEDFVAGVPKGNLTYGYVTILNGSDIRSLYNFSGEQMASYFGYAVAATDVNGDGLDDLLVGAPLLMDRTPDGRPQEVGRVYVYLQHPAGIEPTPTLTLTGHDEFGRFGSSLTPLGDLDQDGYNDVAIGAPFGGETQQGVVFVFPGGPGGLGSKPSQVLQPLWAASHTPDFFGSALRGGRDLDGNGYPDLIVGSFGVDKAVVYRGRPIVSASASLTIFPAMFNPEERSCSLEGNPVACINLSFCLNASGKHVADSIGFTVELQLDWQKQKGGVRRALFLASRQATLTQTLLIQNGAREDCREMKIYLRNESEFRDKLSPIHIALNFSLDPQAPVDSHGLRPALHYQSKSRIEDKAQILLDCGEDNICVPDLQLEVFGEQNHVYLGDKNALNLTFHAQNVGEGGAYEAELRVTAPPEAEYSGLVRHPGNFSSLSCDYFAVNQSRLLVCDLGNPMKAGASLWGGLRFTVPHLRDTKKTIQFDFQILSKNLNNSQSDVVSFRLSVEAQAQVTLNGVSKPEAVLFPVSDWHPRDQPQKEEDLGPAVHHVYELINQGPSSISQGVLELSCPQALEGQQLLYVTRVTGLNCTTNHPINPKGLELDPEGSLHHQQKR
Sequence of Integrin alpha-5/beta-1 (P08648 895-1049 limits assumed): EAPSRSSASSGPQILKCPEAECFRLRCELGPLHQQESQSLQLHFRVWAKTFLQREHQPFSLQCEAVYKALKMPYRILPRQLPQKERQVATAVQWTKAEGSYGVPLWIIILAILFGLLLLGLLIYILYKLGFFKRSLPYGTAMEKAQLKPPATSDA

[2] = Inhibition of human […] integrin expressed in human Jurkat cells assessed as inhibition of cell adhesion to ICAM1; format: cell-based
Integrin alpha-4/beta-7 = biological target: T2, Integrin alpha-4/beta-7 (Homo sapiens, UniProt P13612+P26010); assay: Inhibition of human alpha4beta7 integrin expressed in human RPMI8866 cells assessed as inhibition of cell adhesion to MadCam1; format: cell-based; how it was run: as §1
T2 sequence (P13612 whole entry): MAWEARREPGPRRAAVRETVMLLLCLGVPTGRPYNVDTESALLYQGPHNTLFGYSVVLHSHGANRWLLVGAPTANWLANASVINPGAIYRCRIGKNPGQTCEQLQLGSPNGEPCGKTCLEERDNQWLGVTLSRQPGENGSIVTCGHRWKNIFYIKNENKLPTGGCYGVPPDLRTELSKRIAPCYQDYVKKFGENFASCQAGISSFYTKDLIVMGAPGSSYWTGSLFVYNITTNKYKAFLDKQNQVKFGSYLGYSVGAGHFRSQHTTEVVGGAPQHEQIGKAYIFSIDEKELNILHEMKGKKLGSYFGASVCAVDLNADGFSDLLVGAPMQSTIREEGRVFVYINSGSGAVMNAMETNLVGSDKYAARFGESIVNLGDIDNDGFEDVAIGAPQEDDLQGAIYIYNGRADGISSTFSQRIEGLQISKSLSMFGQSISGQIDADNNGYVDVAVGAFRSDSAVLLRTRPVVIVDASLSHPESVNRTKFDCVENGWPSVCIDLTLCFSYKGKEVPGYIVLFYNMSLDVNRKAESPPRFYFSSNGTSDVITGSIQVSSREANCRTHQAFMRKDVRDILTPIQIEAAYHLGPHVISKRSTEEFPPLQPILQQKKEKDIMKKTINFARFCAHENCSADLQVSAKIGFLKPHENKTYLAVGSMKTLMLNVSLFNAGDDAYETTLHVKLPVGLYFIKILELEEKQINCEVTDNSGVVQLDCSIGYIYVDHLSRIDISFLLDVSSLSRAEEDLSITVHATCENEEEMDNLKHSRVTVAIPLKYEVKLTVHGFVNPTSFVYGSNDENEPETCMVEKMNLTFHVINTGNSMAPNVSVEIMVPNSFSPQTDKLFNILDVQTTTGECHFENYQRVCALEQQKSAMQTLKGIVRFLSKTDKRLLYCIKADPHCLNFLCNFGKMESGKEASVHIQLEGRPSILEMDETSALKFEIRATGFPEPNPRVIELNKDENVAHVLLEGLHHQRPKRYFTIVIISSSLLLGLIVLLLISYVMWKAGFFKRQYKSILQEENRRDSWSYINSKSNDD
T2 sequence (P26010 whole entry): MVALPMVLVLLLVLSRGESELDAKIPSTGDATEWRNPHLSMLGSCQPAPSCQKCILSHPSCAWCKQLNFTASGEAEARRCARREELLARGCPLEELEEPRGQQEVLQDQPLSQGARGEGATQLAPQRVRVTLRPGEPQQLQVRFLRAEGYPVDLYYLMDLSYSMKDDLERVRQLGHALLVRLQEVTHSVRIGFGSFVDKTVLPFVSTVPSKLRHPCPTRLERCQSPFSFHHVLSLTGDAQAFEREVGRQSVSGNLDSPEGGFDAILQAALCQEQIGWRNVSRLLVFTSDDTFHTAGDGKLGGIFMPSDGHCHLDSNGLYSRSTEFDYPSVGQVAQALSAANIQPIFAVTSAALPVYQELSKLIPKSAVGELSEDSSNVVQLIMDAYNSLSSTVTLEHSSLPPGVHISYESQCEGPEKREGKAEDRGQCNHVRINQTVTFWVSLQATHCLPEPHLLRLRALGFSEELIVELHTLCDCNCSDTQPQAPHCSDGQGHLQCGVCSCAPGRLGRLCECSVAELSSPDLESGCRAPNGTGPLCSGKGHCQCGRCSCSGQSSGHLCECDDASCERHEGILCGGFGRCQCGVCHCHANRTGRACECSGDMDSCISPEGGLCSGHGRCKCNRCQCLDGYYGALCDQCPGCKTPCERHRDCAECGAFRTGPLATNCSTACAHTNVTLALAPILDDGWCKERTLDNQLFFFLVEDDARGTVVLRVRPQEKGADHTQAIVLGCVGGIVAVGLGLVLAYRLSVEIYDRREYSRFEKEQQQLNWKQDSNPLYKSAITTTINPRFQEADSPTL

Integrin alpha-4/beta-1 [3] = biological target: T1, Integrin alpha-4/beta-1; assay: Antagonist activity at human alpha4beta1integrin in human Jurkat cells assessed as reduction of VCAM-1-induced ERK1/2 phosphorylation after 60 mins by Western blot analysis; format: cell-based
How it was run: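 Jurkat cells were serum-starved for 16 h in RPMI-1640 with 1% FBS, then preincubated with compound in suspension for 60 min. They were then kept in suspension or plated on VCAM-1-coated wells, with poly-L-lysine as the nonspecific substrate. After 60 min the cells were lysed and Western blotted for pERK1/2 and total ERK1/2. Densitometry normalized pERK1/2 to tERK1/2 (mean ± SEM, n = 6). IC50 came from a separate concentration series.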

Integrin alpha-V/beta-3 = Integrin alpha-V/beta-3 (Homo sapiens, UniProt P05106+P06756); assay: Inhibition of human alphaVbeta3 integrin expressed in human SK-MEL-24 cells assessed as inhibition of cell adhesion to fibronectin
Sequence of Integrin alpha-V/beta-3 (P05106 27-788 limits assumed): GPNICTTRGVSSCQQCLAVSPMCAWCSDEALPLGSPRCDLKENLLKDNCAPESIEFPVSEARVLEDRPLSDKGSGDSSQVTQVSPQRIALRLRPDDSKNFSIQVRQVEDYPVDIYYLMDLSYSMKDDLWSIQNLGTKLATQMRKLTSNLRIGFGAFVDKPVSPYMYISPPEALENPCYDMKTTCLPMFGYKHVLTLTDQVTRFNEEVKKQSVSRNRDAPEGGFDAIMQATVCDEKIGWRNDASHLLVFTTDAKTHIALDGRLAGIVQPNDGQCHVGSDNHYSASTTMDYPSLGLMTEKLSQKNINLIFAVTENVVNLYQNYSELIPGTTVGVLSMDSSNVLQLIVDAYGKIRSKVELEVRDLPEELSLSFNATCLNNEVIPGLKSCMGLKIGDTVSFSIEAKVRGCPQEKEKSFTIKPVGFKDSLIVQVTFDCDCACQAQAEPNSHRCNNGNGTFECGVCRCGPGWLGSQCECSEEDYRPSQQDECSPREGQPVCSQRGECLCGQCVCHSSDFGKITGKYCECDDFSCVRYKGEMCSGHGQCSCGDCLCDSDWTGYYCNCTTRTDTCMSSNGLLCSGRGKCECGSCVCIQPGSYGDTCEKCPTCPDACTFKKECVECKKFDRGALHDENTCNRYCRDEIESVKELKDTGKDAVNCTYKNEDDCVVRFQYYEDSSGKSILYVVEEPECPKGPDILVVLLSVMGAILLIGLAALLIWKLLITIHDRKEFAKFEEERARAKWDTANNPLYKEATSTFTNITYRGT
Sequence of Integrin alpha-V/beta-3 (P06756 31-889 limits assumed): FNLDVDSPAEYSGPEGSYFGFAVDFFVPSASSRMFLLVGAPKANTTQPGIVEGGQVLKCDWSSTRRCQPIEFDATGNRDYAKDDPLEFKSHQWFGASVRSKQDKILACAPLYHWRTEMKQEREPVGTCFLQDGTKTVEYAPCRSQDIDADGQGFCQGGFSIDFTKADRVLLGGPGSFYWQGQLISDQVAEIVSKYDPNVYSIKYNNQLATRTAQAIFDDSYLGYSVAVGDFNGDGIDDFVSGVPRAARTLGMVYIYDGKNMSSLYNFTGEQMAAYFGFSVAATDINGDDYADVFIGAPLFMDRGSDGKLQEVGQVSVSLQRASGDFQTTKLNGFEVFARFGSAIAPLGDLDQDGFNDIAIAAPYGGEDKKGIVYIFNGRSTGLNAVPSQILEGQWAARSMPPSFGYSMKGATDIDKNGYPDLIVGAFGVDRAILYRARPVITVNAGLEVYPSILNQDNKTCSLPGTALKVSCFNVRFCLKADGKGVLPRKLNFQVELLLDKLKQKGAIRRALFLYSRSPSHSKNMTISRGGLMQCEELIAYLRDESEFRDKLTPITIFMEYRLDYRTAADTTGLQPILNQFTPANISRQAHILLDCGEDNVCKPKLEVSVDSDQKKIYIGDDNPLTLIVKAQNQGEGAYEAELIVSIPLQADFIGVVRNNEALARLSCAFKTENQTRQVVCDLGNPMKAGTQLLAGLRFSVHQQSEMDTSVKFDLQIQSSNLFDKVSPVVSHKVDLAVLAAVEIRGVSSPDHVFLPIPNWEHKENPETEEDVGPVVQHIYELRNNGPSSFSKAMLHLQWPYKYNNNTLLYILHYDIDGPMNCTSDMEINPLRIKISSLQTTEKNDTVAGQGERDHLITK
Sequence of Integrin alpha-V/beta-3 (P06756 891-1048 limits assumed): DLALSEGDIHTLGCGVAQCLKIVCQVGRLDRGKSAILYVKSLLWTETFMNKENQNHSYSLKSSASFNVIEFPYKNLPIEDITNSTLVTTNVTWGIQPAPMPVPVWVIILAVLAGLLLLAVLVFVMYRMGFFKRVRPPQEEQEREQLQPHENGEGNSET

T1 sequence (P05556 whole entry, one chain of several): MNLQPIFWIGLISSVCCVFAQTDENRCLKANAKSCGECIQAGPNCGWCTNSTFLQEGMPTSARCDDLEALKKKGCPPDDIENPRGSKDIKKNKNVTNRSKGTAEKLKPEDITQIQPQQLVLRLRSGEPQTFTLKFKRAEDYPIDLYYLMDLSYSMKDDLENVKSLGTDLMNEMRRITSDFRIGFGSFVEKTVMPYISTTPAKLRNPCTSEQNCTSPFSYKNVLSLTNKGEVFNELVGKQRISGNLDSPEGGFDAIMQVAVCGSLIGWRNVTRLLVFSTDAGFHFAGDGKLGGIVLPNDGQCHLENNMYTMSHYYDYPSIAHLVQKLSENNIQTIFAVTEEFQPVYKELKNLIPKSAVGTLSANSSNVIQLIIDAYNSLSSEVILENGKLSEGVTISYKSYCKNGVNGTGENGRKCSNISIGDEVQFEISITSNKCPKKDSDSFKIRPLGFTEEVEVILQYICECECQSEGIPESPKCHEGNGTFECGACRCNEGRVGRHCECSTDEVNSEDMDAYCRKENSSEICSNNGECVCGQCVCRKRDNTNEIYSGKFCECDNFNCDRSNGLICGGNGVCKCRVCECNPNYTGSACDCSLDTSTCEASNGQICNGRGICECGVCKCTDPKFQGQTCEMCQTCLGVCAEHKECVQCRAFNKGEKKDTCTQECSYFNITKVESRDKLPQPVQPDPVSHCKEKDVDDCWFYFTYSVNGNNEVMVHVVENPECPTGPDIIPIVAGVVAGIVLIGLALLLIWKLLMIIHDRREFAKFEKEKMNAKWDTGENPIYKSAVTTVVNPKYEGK

SMILES	IC50 (Integrin alpha-4/beta-1 [1]) [nM]	IC50 (Integrin alpha-5/beta-1) [nM]	IC50 [2] [nM]	IC50 (Integrin alpha-4/beta-7) [nM]	IC50 (Integrin alpha-4/beta-1 [3]) [nM]	IC50 (Integrin alpha-V/beta-3) [nM]
Cc1ccccc1NC(=O)N1CC=C(C(=O)NCc2ccc(NC(=O)CC(=O)O)cc2)[C@@H]1C(C)C	110					
Cc1ccccc1NC(=O)N1CC=C(C(=O)NCc2ccc(NC(=O)CC(=O)O)cc2)[C@H]1C(C)C	250					
Cc1ccccc1NC(=O)Nc1ccc(CNC(=O)C2=CCN(C(=O)CC(=O)O)[C@H]2C(C)C)cc1	> 1000					
Cc1ccccc1NC(=O)Nc1ccc(CNC(=O)C2=CCN(C(=O)CC(=O)O)[C@@H]2C(C)C)cc1	10	> 1000	> 1000	270	10	> 1000
Cc1ccccc1NC(=O)Nc1ccc(CNC(=O)C2=CCN(C(=O)CC(=O)O)[C@H]2C2CCCCC2)cc1	> 1000					
Cc1ccccc1NC(=O)Nc1ccc(CNC(=O)C2=CCN(C(=O)CC(=O)O)[C@@H]2C2CCCCC2)cc1	62	> 1000	> 1000	343	131	> 1000

Reference: ChEMBL document CHEMBL3588829, “Dehydro-β-proline Containing α4β1 Integrin Antagonists: Stereochemical Recognition in Ligand-Receptor Interplay” (ACS Med Chem Lett, 2015)
